Hits are enriched below; roughly 3.1% of the tested compounds scored in any of these assays.
CHO parental Ca – counter-screen for OX1R antagonists: effect in parental CHO cells; inhibition, % at 5.6 µM; parental CHO-K1, ATP-induced calcium, Fluo-8 fluorescence; AID 463079; 330,000 compounds, 0.63% hits;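 active means inhibition above that plate's mean sample inhibition plus 3 SD, cut at about 26% in these data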
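Test system: untransfected parental CHO cell line. Compound: one dose, 5.6 µM nominal. Detection: intracellular calcium via Fluo-8 no-wash fluorescent dye. Measure: % inhibition. Benchmarks: ATP-challenged DMSO wells low, unchallenged DMSO wells high.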
OX1R antag-1 – blocks the human orexin 1 receptor. O43613. CHO/OX1R cells, Fluo-8 calcium fluorescence, orexin A. inhibition, % at 5 µM. 330,000 compounds, 0.43% hits. AID 434989;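 active means inhibition above its plate's threshold, mean inhibition of all tested compounds on the plate plus 3 SD, cut at about 37% in these data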
OX1R antag-2 – antagonists of human orexin 1 receptor (OX1R); OX1R-expressing cells, FRET antagonist read-out; inhibition, % at 6.6 µM; O43613; 330,000 compounds, 1.8% hits; AID 485270; in the data active means inhibition mostly above about 38%, no sharp cut-off; inactive means mostly below about 40%
GPR7 antagonist – blocks human GPR7 receptor signaling; P48145; GPR7-expressing cells, fluorescence antagonist assay; inhibition, % at 4.4 µM; 290,000 compounds, 1.1% hits; AID 1861; in the data active means inhibition above about 16%, passing the limit was not always enough;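 further: cells stimulated with the agonist NPW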
Target sequence (P48145 whole entry, looked up): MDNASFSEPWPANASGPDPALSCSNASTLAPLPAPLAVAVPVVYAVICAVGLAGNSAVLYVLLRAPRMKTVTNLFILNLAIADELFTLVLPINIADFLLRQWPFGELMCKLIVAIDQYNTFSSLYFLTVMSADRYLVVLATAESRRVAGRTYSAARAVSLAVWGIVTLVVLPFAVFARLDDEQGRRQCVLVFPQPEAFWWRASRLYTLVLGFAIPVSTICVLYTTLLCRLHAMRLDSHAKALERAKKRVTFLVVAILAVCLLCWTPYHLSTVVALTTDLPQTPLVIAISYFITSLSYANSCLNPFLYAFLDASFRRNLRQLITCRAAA
GalR3 antagonist – antagonists of human GalR3 | O60755 | HEK293 GalR3-CNG cAMP membrane potential fluorescence; galR3 body fused to GalR1 C-terminus | inhibition, % at 3 µM | 360,000 compounds, 0.44% hits;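 active means inhibition above the screen-wide average plus 3 SD, cut at about 13% in these data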;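 further: forskolin and galanin both at EC90 stimulate the cells; cAMP rise reported by CNG channel membrane potential dye signal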
Target sequence (O60755 1-299 limits assumed): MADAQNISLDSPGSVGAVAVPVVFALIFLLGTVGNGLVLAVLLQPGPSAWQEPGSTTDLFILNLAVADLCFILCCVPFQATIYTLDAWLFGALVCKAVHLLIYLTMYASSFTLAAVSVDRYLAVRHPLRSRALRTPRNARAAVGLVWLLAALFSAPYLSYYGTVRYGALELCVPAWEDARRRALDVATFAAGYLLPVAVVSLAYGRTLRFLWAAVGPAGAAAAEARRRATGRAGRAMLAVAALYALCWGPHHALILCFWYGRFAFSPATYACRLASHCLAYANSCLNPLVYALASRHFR
Numbers stand for hits.

Screening CC(C)OC(=O)NCCOC(=O)Nc1ccccc1Cl returned CHO parental Ca inactive, OX1R antag-1 inactive, OX1R antag-2 inactive, GPR7 antagonist inactive and GalR3 antagonist inactive.
`Cn1c(=O)c2c(nc(NCc3ccc4c(c3)OCO4)n2Cc2ccccc2)n(C)c1=O` gave CHO parental Ca inactive, OX1R antag-1 inactive, OX1R antag-2 inactive, GPR7 antagonist inactive and GalR3 antagonist inactive.
Screening COc1ccccc1C(=O)N1CCC2CCN(C(=O)OC(C)(C)C)C2C1 (centres undefined) returned GalR3 antagonist inactive.
`O=C(Nc1ccc2ccccc2n1)c1ccccc1Br` gave CHO parental Ca inactive, OX1R antag-1 inactive, OX1R antag-2 42.5, GPR7 antagonist inactive and GalR3 antagonist inactive.
O/N=C/c1cn(-c2ccccc2)nn1 was read as CHO parental Ca inactive, OX1R antag-1 inactive, OX1R antag-2 inactive, GPR7 antagonist inactive and GalR3 antagonist inactive.
CCOc1ccccc1NC(=O)Cn1c(-c2ccc(Cl)cc2)noc1=O was read as CHO parental Ca inactive, OX1R antag-1 inactive, OX1R antag-2 inactive, GPR7 antagonist inactive and GalR3 antagonist inactive.
`O=[N+]([O-])c1cc(C(F)(F)F)ccc1NCCc1ccccn1` gave CHO parental Ca inactive, OX1R antag-1 inactive, OX1R antag-2 inactive and GalR3 antagonist inactive.
Screening O=C(Nc1cccnc1)c1ccc2c(c1)C(=O)N(CC1CCCO1)C2=O (centres undefined) returned CHO parental Ca inactive, OX1R antag-1 inactive, OX1R antag-2 73, GPR7 antagonist inactive and GalR3 antagonist inactive.
For CC1CN(S(=O)(=O)c2cc(C(=O)NCc3ccncc3)ccc2Cl)CC(C)O1 (centres undefined) the results were CHO parental Ca inactive, OX1R antag-1 inactive, OX1R antag-2 inactive and GalR3 antagonist inactive.
Screening O=C(O)c1cccc(NS(=O)(=O)c2cccc3nsnc23)c1 returned CHO parental Ca inactive, OX1R antag-1 inactive, OX1R antag-2 inactive, GPR7 antagonist inactive and GalR3 antagonist inactive.
For CCOC(=O)C(C)Oc1cccc2c(=O)n(CC(=O)NCCc3ccccc3)ccc12 (centres undefined) the results were CHO parental Ca inactive, OX1R antag-1 inactive, OX1R antag-2 inactive, GPR7 antagonist inactive and GalR3 antagonist inactive.
COc1ccc(CCn2c(=N)c(C(=O)NCC3CCCO3)cc3c(=O)n4ccccc4nc32)cc1 (centres undefined) was read as CHO parental Ca inactive, OX1R antag-1 inactive, OX1R antag-2 58, GPR7 antagonist inactive and GalR3 antagonist inactive.
Screening O=C(CS(=O)(=O)c1ccc(F)cc1)Nc1nnc(-c2ccccc2Cl)o1 returned CHO parental Ca inactive, OX1R antag-1 inactive, OX1R antag-2 45 and GalR3 antagonist inactive.
Screening N=c1c(C(=O)NCC2CCCO2)cc2c(=O)n3ccccc3nc2n1Cc1ccc(Cl)cc1 (centres undefined) returned CHO parental Ca inactive, OX1R antag-1 inactive, OX1R antag-2 inactive, GPR7 antagonist inactive and GalR3 antagonist inactive.
`Cc1nnc(N/N=C/c2cc([N+](=O)[O-])c(N3CCC(C)CC3)cc2N2CCC(C)CC2)n1N` gave CHO parental Ca inactive, OX1R antag-1 inactive, OX1R antag-2 146, GPR7 antagonist inactive and GalR3 antagonist inactive.
For COc1ccc(-c2ccc3[nH]c4c(c3c2)CCN2C(=O)[C@@H]([C@H](C)O)[C@@H](N(C)C(=O)Nc3ccccc3)C[C@@H]42)cc1 the results were GalR3 antagonist inactive.
Screening COc1ccc(/C(N)=N/OC(=O)/C=C/c2ccccc2)cc1 returned CHO parental Ca inactive, OX1R antag-1 inactive, OX1R antag-2 inactive, GPR7 antagonist inactive and GalR3 antagonist inactive.
`CCCCCCN1C[C@@H](O)[C@H](n2cc(COC(=O)c3ccccc3)nn2)C[C@@H]1c1ccc(C)cc1` gave GalR3 antagonist inactive.
`COC(=O)C1=C(C)N(C)C(=NCC2CC2)NC1c1ccccc1` (centres undefined) gave GalR3 antagonist inactive.
Screening COc1ccc(-c2nc3scc(-c4ccccc4)n3n2)cc1 returned CHO parental Ca inactive, OX1R antag-1 inactive, OX1R antag-2 66.7, GPR7 antagonist inactive and GalR3 antagonist inactive.
`O=C(CSc1nnc(-c2cccs2)n1-c1ccccc1)NCc1ccc2c(c1)OCO2` gave CHO parental Ca inactive, OX1R antag-1 inactive, OX1R antag-2 62.0, GPR7 antagonist inactive and GalR3 antagonist inactive.
For O=C(NCCCC1CCCC1)C1CCC(=O)N(Cc2cccc(F)c2)C1 (centres undefined) the results were CHO parental Ca inactive, OX1R antag-1 inactive, OX1R antag-2 inactive, GPR7 antagonist inactive and GalR3 antagonist inactive.
For CC1=C(Nc2ccc(C(=O)O)cc2)C(=O)c2ccccc2C1=O the results were CHO parental Ca inactive, OX1R antag-1 inactive, OX1R antag-2 44, GPR7 antagonist inactive and GalR3 antagonist inactive.
For COc1ccc(CCC(=O)OCC(=O)Nc2sccc2C(N)=O)cc1 the results were CHO parental Ca 33, OX1R antag-1 55, OX1R antag-2 inactive and GalR3 antagonist inactive.
For CN1CCCCC(NC(=O)c2ccc(F)c(F)c2)C1=O (centres undefined) the results were GalR3 antagonist inactive.
O=C(c1ccc([N+](=O)[O-])s1)N1CCCc2ccccc21 was read as CHO parental Ca inactive, OX1R antag-1 inactive, OX1R antag-2 67.4, GPR7 antagonist inactive and GalR3 antagonist inactive.
`CC1CCC(C(C)C)C(OC(=O)Cn2c(-c3ccc(F)cc3)[n+](C)c3ccccc32)C1` (centres undefined) gave CHO parental Ca inactive, OX1R antag-1 inactive, OX1R antag-2 inactive, GPR7 antagonist 54 and GalR3 antagonist inactive.
Screening O=C1N2CCSC2=NC1(Nc1nccs1)C(F)(F)F (centres undefined) returned CHO parental Ca inactive, OX1R antag-1 inactive, OX1R antag-2 47.5, GPR7 antagonist inactive and GalR3 antagonist inactive.
Cc1c(CN2CCC(CO)(Cc3cccc(C(F)(F)F)c3)CC2)c2ccccc2n1C was read as CHO parental Ca inactive, OX1R antag-1 inactive, OX1R antag-2 inactive, GPR7 antagonist inactive and GalR3 antagonist inactive.
CC(=O)c1ccc(NC(=O)CO/N=C(\C)c2cccs2)cc1 was read as CHO parental Ca inactive, OX1R antag-1 inactive, OX1R antag-2 inactive, GPR7 antagonist 20 and GalR3 antagonist inactive.
`C[C@H]1COc2cc(N3CCCCC3)ccc2S(=O)(=O)N1` gave GalR3 antagonist inactive.
For CN(Cc1cccnc1)C(=O)c1cc(COc2ccc3c(c2)CCCC3)on1 the results were CHO parental Ca 40.3, OX1R antag-1 inactive, OX1R antag-2 inactive, GPR7 antagonist inactive and GalR3 antagonist inactive.
`CC(=O)/C=C1\N(C)c2ccc(C)cc2C1(C)C` gave CHO parental Ca 38.1, OX1R antag-1 inactive, OX1R antag-2 inactive, GPR7 antagonist inactive and GalR3 antagonist inactive.
Screening NC(=O)c1ccsc1NC(=O)COC(=O)CSc1ccc(Cl)cc1 returned CHO parental Ca 42, OX1R antag-1 45, OX1R antag-2 inactive, GPR7 antagonist inactive and GalR3 antagonist inactive.
Screening CCN1C(=O)Cc2cc(S(=O)(=O)N3CCOCC3)ccc21 returned CHO parental Ca inactive, OX1R antag-1 inactive, OX1R antag-2 inactive, GPR7 antagonist inactive and GalR3 antagonist inactive.
COc1ccccc1OCC(=O)Nc1ccc(CSc2ccccc2)cc1C was read as CHO parental Ca 30.1, OX1R antag-1 inactive, OX1R antag-2 inactive, GPR7 antagonist inactive and GalR3 antagonist inactive.
Screening C(=N\Nc1nc2ccccc2s1)/c1ccc2c(c1)OCO2 returned CHO parental Ca inactive, OX1R antag-1 inactive, OX1R antag-2 75, GPR7 antagonist inactive and GalR3 antagonist inactive.

Source: PubChem
